The values that follow come from the EternaBench riboswitch data.

In the data set the test system is MS2 coat protein. Put plainly: apparent Kd, MS2 coat protein; higher = weaker binding; RNA-MaP array; FMN 200 µM where present. Summed up:
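Each design was made on Illumina sequencing-chip clusters by stalled E. coli RNA polymerase and titrated with SNAP-549-labelled MS2 coat protein from 0.7 or 1.5 nM, doubling to 3 µM, in the absence and then the presence of constant ligand. The buffer was 100 mM Tris-HCl pH 7.5, 80 mM KCl, 4 mM MgCl2, BSA, DTT, yeast tRNA and Tween-20. The apparent Kd is the median of filtered per-cluster fits of binding curves, with green signal normalised to red-channel RNA signal and control-cluster median Fmax.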

[1] abbreviates: designed as: OFF switch for flavin mononucleotide, no ligand.
Where [2] appears, read: ligand present: flavin mononucleotide, designed as: OFF switch for flavin mononucleotide.
[3] abbreviates: designed as: ON switch for flavin mononucleotide, no ligand.
Setting [4] is: ligand present: flavin mononucleotide, designed as: ON switch for flavin mononucleotide.

In general, apparent Kd refers to a dissociation constant that holds for the conditions of the assay.

Regarding “GCAGGUUAAGUCAGGAUAUACCUAUGGAUACAUAGGUAGAAGGGACAUGAGGAUCACCCAUGUGCCUCACCUGC”, the “apparent Kd” value by setting is: under setting [1], 18.3 nM; under setting [2], 63.1 nM.

Consider “CUUUUGUGAGGAUAUCAGUAGUUAAUAAAUAAAAUUACUACUGAGAAGGCACAUGAGGAUCACCCAUGUUCCUC”, for which the “apparent Kd” value runs as follows: under setting [1], 37.1 nM; under setting [2], 211 nM.

Regarding “GUGUGAUUAAGAGGAUAUAUACAACAUGAGGAUCACCCAUGUACCCGUGUAGUAGAAGGUUUGUUUUUAUAUAAUAAUAUAAUU”, the “apparent Kd” value under setting [3] is 29.3 nM and the “apparent Kd” value under setting [4] is 27.9 nM.

Take “UGUGUGAGACAGGAUAUGCUGGUUGUGUGGCGGGUAGAAGGGUCUACAUGAGGAUCACCCAUGUGGCCGGUUGG”: the “apparent Kd” value came to 22 nM under setting [1] and 22.8 nM under setting [2].

Consider “UCCAAACUUGGACUUGGUGGUGCAUAGGAUAUCCUUGGACAUGAGGAUCACCCAUGUACAACUGUGGAGAAGGGUGCAGGGCCU”, for which the “apparent Kd” value by setting is: under setting [3], 427 nM; under setting [4], 91.3 nM.

Turning to “UGUCCAUAGCAGAAGGCAUGUCAAAAGACAUGAGGAUCACCCAUGUAAACAUGAGGAUAUGCUAUGGACUAAGAGCGAAAGCUC”, the “apparent Kd” value reads like this: under setting [1], 8.57 nM; under setting [2], 5.66 nM.

On to “GAAUAAUUGAUCCUUUUUUAUUACAUGAGGAUCACCCAUGUGCAGGAUAUCGAUUAUUAUAGUUUCGAGAAGGGCAAGAACUAU”, for which the “apparent Kd” value worked out at 27.5 nM under setting [1] and 128 nM under setting [2].

On to “AUACACUAAGUGAGGAUAUCGAUUUCUUUAAGGAUCGAGAAGGCACAUGAGGAUCACCCAUGUUUGACGUGAAU”, for which the “apparent Kd” value under setting [1] is 34.4 nM and the “apparent Kd” value under setting [2] came to 75.8 nM.

Consider “UCGUUCCGUGUAGGAUAUUGGCCUUCUCUGGGCCGAGAAGGACAUGAGGAUCACCCAUGUAUGUUAUUAUCGCGCGUGGCGCAU”, for which the “apparent Kd” value under setting [1] worked out at 26.9 nM and the “apparent Kd” value under setting [2] worked out at 84.9 nM.

In the case of “GGUUGGCGAGGAUAUACAUGAGGAUCACCCAUGUGGUCCUGUGGCUGAUCUUGCCUUUGUAGAAGGCGCGAAUC”, the “apparent Kd” value by setting is: under setting [1], 25.4 nM; under setting [2], 103 nM.

Consider “CCGUCCUGAGGAUAUCCACCCUCAUACAUGAGGAUCACCCAUGUUCACCCUUGGGUUCCCGGAGAAGGCAGUUUUC”, for which the “apparent Kd” value reads like this: under setting [1], 243 nM; under setting [2], 374 nM.

As to “UGUUUUCAUGUAGGAUAUGCUUGUCGUAGAUACGCAGAAGGACAUGAGGAUCACCCAUGUUAAAGCGUCAGAGUAUAGAUUCUU”, the “apparent Kd” value runs as follows: under setting [1], 17.9 nM; under setting [2], 45.6 nM.

In the case of “GGGCCGGUGGAGAAGGAGCUUACGAAACGUAGGCUAGGAUAUCCACAUGAGGAUCACCCAUGUGGGAAUAUCUGAUUUUCACAG”, the “apparent Kd” value is 4.4 nM under setting [1] and 4.48 nM under setting [2].

As for “UGUUGUUCAGGAUAUGAUGUCUUAUACAUGAGGAUCACCCAUGUGGGUCCUGAUUUGGCGUCAGAAGGGAAUGUUG”, the “apparent Kd” value runs as follows: under setting [1], 551 nM; under setting [2], 569 nM.

For “UUCAGCUUGACAGGAUAUACAUCACUGCGAAAGCAGUGUAUCUUAAUAACAUGAGGAUCACCCAUGUAGAAGGGUCGAGCUGAA”, the “apparent Kd” value by setting is: under setting [1], 18.4 nM; under setting [2], 32.7 nM.

As for “GCUGUGGCAUGAGGAUAUGGUCAGCUUUGCUGACCAGAAGGCAUGUCAAUAGACAUGAGGAUCACCCAUGUAGUUAACACAGCA”, the “apparent Kd” value runs as follows: under setting [3], 572 nM; under setting [4], 40.7 nM.

On to “UUGCGGUAGGAGAAGGACAGAGGCUUAAUUACAUACAUGAGGAUCACCCAUGUAGGAUAUCCUACCUAACGCGGACUCCUCCAG”, for which the “apparent Kd” value by setting is: under setting [1], 7.65 nM; under setting [2], 7.83 nM.

Consider “UCUUGACAUGAGGAUCACCCAUGUCAGGAUAUAGUAGGACAAAUAAAUAAAAGUUCUACUAGAAGGGACGUGGG”, for which the “apparent Kd” value by setting is: under setting [1], 20.4 nM; under setting [2], 26.7 nM.

“GGAAUCUAGUCAGGAUAUCGGGCAAUAAUUGCACGAGAAGGGACAUGAGGAUCACCCAUGUACACCUCUGGUGAGUCUCGCAGG”: the “apparent Kd” value under setting [1] was determined as 16 nM and the “apparent Kd” value under setting [2] came to 44.3 nM.

On to “CAGUACUGAGGAUAUACAUGAGGAUCACCCAUGUGUCCUAGCUAGGAAACUAGCAUUAGUAGAAGGCAGUACUG”, for which the “apparent Kd” value under setting [1] was 18.9 nM and the “apparent Kd” value under setting [2] worked out at 300 nM.

Take “CAGAAGUCAGGAUAUCCUGCUCGUCACUUGCGUGAUGAGUAGGAGAAGGGACAUGAGGAUCACCCAUGUAAAGU”: the “apparent Kd” value under setting [1] came to 68.9 nM and the “apparent Kd” value under setting [2] was found to be 95 nM.

As for “CUUCUGUAAGGAUAUGUAUGCUCCUGGUAUGUCGCGAGGAGACAGAAGGUACAUGAGGAUCACCCAUGUGGGCG”, the “apparent Kd” value reads like this: under setting [1], 168 nM; under setting [2], 304 nM.

Take “GCGUUGAACGAGAAGGCCACUACAUGAGGAUCACCCAUGUCGUAGAGUAUUGGAGGAUAUCGAUAGGCGUCUCAUGAGGACAUA”: the “apparent Kd” value came to 23.6 nM under setting [1] and 11.6 nM under setting [2].

On to “ACGAUGUCAGGAUAUCGAUCACGGGUCUGAAGACACGUGUUUGAGAAGGGACAUGAGGAUCACCCAUGUGUCUA”, for which the “apparent Kd” value runs as follows: under setting [1], 43.6 nM; under setting [2], 223 nM.

For “GCAGCUAUUAUUAUACAUGAGGAUCACCCAUGUUACAUGUGUAAGGAUAUUGAAGUUUUUAUAAUCAAGAAGGUACUAUGCUGC”, the “apparent Kd” value by setting is: under setting [3], 14.4 nM; under setting [4], 9.33 nM.

As for “UACAUGAGGAUCACCCAUGUUUUGUCGUGUAUGGUAUUUAUCUAGGAUAUCAAUUGUUUUAUUUAUGAGAAGGAGAAUAUUAAU”, the “apparent Kd” value reads like this: under setting [1], 39.3 nM; under setting [2], 35.8 nM.

As for “GGAGGACGAAACAUGAGGAUCACCCAUGUGUUAUAAUUAAUAUAGGAUAUGUUUAUACUUUUUGGGCAGAAGGAUGAUAAUGCU”, the “apparent Kd” value runs as follows: under setting [3], 21.9 nM; under setting [4], 16.9 nM.

For the sequence “AAAGCGUGAGGAUAUGAGGCGCCGGGCCGGUUGGUGCGGAUUCAGAAGGCACAUGAGGAUCACCCAUGUAGGAA”, the “apparent Kd” value runs as follows: under setting [1], 23.4 nM; under setting [2], 36.2 nM.

For “CAAUUUAUAGCAGGAUAUAUAAUACAAUGAUUAAUAGAAGGGUUUAAUACAUGAGGAUCACCCAUGUCAUGUGUCAUAAUAACC”, the “apparent Kd” value was 33.4 nM under setting [1] and 28.8 nM under setting [2].

Take “GUGCGGAACCUAGGAUAUCCGGCAUGGACAGGUGGUAAGUCUCCCACAUGAGGAUCACCCAUGUAGGAGAAGGAGGAUCACGGA”: the “apparent Kd” value reads like this: under setting [1], 6.46 nM; under setting [2], 6.07 nM.

For the sequence “UUUUACGUUUCGUAGCAGUGUCAUCGAGAAGGCCCUGACAUGAGGAUCACCCAUGUUGUUACAUGGGAGGAUAUCGAUGAUGGG”, the “apparent Kd” value worked out at 41.3 nM under setting [3] and 6.93 nM under setting [4].

Take “AGGAGACAUGAGGAUCACCCAUGUGCACGUGGACGAGGAUAUGCUAGUAGAAGAUAGAAUGCAGAAGGCGUAAGAA”: the “apparent Kd” value runs as follows: under setting [3], 75.7 nM; under setting [4], 76.8 nM.

Turning to “UGUUUGGGAGGAUAUCCAAUAUAUGACAUGAGGAUCACCCAUGUUUCCACUCGUACCUCCGGAGAAGGCCCUGCGU”, the “apparent Kd” value by setting is: under setting [1], 24.7 nM; under setting [2], 22 nM.

As to “AUUAUUAAGUUAGGAUAUAGUAAAAUAAUUUAAUUAGAAGGAGCUCACAUGAGGAUCACCCAUGUAAGAGGAUCACCCAUGUAU”, the “apparent Kd” value by setting is: under setting [1], 22.3 nM; under setting [2], 16.5 nM.

As to “GGUACCAUCACAGGAUAUGCUUUUCUUUGGGAAGCAGAAGGGUGUAACAUGAGGAUCACCCAUGUGGUGCCAGGGCGUUAGCCC”, the “apparent Kd” value is, setting by setting: under setting [3], 188 nM; under setting [4], 16.8 nM.

Regarding “CCAAGCUGUGUGAGGAUAUGCUGGUCGAAAGAUCAGCAGAAGGCACAUGAGGAUCACCCAUGUGAAAAGCUUGG”, the “apparent Kd” value runs as follows: under setting [1], 18.3 nM; under setting [2], 50.9 nM.

For the sequence “UAAACAUGAGGAUCACCCAUGUUAUGAUCGGUUGAUGAAUGUGAGGAUAUACUUAAUUUUAUGGAGUAGAAGGCACUGGGUUCU”, the “apparent Kd” value was 29.1 nM under setting [3] and 30 nM under setting [4].

With “UUCAUGUAAGGAUAUGCGGGCGGGCGCGUUUGUGUUUGUUUGUAGAAGGUACAUGAGGAUCACCCAUGUACUGG”, the “apparent Kd” value came out at 22 nM under setting [1] and 68.2 nM under setting [2].

Regarding “CUGUUACAUGAGGAUCACCCAUGUGAGGAUAUGGUUCGGUACUGUCCUGUCGCGUACUCCAGAAGGCACGUGUC”, the “apparent Kd” value amounted to 29.4 nM under setting [1] and 29.9 nM under setting [2].

With “GCGUUACAUGAGGAUCACCCAUGUGAGGAUAUGGUUCGGUACUGUCCUGUCGCGUACUCCAGAAGGCACGGGUG”, the “apparent Kd” value by setting is: under setting [1], 200 nM; under setting [2], 115 nM.

“AAUAAACACACAGGAUAUAGCAUCGACGUUGCGAACUUAGCGACGUCGAUGCUAGAAGGGUGAAAACAUGAGGAUCACCCAUGU”: the “apparent Kd” value reads like this: under setting [3], 73.3 nM; under setting [4], 19.2 nM.

As for “CUCCUCCCGAAGGAUAUCCACGCCAACUUCGUAGGAGAAGGUCGGACAUGAGGAUCACCCAUGUGGCCAUGGUU”, the “apparent Kd” value under setting [1] worked out at 18.5 nM and the “apparent Kd” value under setting [2] was 40.3 nM.

As for “AUCAAUCGUGUAGGAUAUGCGUGGCGAAGCUAUGCAGAAGGACAUGAGGAUCACCCAUGUCUUUCUGUCUGCGUACAGACAGGA”, the “apparent Kd” value turned out to be 18 nM under setting [1] and 43.4 nM under setting [2].

For “CUAAAUCAUGUAGGAUAUGCAUGGCGAAGCUACGCAGAAGGACAUGAGGAUCACCCAUGUCUCUCCGUCUGGGUACAGACGGAG”, the “apparent Kd” value by setting is: under setting [1], 18.9 nM; under setting [2], 120 nM.

Turning to “GCGAUUUUGUAGAAGGUACGUUAUAAGACAAUGUAAGGAUAUACUGACAUGAGGAUCACCCAUGUAUAAUUAGUUUACAGUCGC”, the “apparent Kd” value by setting is: under setting [3], 7.74 nM; under setting [4], 5.91 nM.

With “AGGAAACAUGAGGAUCACCCAUGUAAGAUAUACACAGGAUAUGCGAAAAGAAACAAAGAAGCAGAAGGGUGGAAAA”, the “apparent Kd” value under setting [3] worked out at 35.1 nM and the “apparent Kd” value under setting [4] is 21.2 nM.

As to “AAAACAUGAGGAUCACCCAUGUAAAGAUCGGUUAAUAGAGGUGAGGAUAUACUAAAUUUUGGGUGGUAGAAGGCACUGGGUACA”, the “apparent Kd” value runs as follows: under setting [3], 187 nM; under setting [4], 122 nM.

Consider “AGAUGGUAGAGAGGAUAUCAUGUGCUGACAUGAGGAUCACCCAUGUAGGGACGUCGGUCCAAUUAUGAGAAGGCUCUACCAUCA”, for which the “apparent Kd” value turned out to be 81.7 nM under setting [3] and 50.8 nM under setting [4].
